In ChEMBL document CHEMBL1140371, “Pyrazolo[3,4-c]pyridazines as novel and selective inhibitors of cyclin-dependent kinases” (J Med Chem, 2005):
Values joined by “and” are separate entries in the source; they are usually repeats but may differ in a detail not shown here. Equal entries are not always repeated.

What was measured:
HeLa = assay: Cytotoxic effect against human cervical carcinoma cell line (HeLa); type: functional, cell-based
Procedure, shortened: (§1)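 MTT assay on cells in log-phase growth, seeded at 2.5 × 10³ cells/well and kept at 37 °C in 5% CO₂. Compounds were added 24 h after seeding as serial PBS dilutions of a […] DMSO stock. After 72 h exposure, MTT was added for 4 h, then DMSO; absorbance read at 570 nm. At least three experiments; IC50 taken from the mean % absorbance versus concentration.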

HT-29 = assay: Cytotoxic effect against human colon carcinoma cell line (HT-29); type: functional, cell-based; procedure, shortened: as §1
[1] = Inhibitory concentration against CDK1/Cyclin B complex from Marthasterias glacialis M-phase oocytes; type: cell-based; settings: oocyte
PC-3 = assay: Cytotoxic effect against human prostate carcinoma cell line (PC-3); type: functional, cell-based; procedure, shortened: as §1

| IC50 [1] | SMILES | IC50 (HeLa) | IC50 (HT-29) | IC50 (PC-3) |
| --- | --- | --- | --- | --- |
| > 50 µM | CC(C)(C)c1ccc(-c2[nH]nc3nnc(N)c-3c2-c2ccc(C(C)(C)C)cc2)cc1 | 8.78 µM | 8.5 µM | – |
| > 50 µM | Nc1[nH]nc2nnc(-c3ccc(C(F)(F)F)cc3)c(-c3ccc(C(F)(F)F)cc3)c12 | > 100 µM | > 100 µM | – |
| 15 µM | COc1ccc(-c2[nH]nc3nnc(N)c-3c2-c2ccc(OC)cc2)cc1 | > 100 µM | > 100 µM | > 100 µM |
| > 50 µM | Nc1[nH]nc2nnc(-c3ccccn3)c(-c3ccccn3)c12 | > 100 µM | 73 µM | – |
| > 50 µM | Oc1[nH]nc2nnc(-c3ccccc3)c(-c3ccccc3)c12 | > 100 µM | > 100 µM | > 100 µM |
| > 50 µM | Nc1ccc(-c2[nH]nc3nnc(N)c-3c2-c2ccc(N)cc2)cc1 | > 100 µM | 10.5 µM | – |
| > 50 µM | Cc1n[nH]c2nnc(N)c-2c1-c1ccccc1 | 88.3 µM | > 100 µM | 72.4 µM |
| > 50 µM | Cc1n[nH]c2nnc(N)c-2c1C | > 100 µM | > 100 µM | – |
| > 50 µM | Nc1[nH]nc2nnc(-c3ccc(-c4ccccc4)cc3)c(-c3ccc(-c4ccccc4)cc3)c12 | > 100 µM | > 100 µM | – |
| > 50 µM | Nc1nn(CCOCCO)c2nnc(-c3ccccc3)c(-c3ccccc3)c12 | > 100 µM | > 100 µM | > 100 µM |
| 9 µM | O=C(Nc1ccccc1)Nc1[nH]nc2nnc(-c3ccccc3)c(-c3ccccc3)c12 | 2.93 µM | > 100 µM | > 100 µM |
| > 50 µM | CC(=O)Nc1nn(C(C)=O)c2nnc(-c3ccccc3)c(-c3ccccc3)c12 | > 100 µM | > 100 µM | > 100 µM |
| > 50 µM | Nc1[nH]nc2nnc(-c3ccc([N+](=O)[O-])cc3)c(-c3ccc([N+](=O)[O-])cc3)c12 | > 100 µM | > 100 µM | – |
| 3 µM and 6.1 µM | Nc1n[nH]c2nnc(-c3ccccc3)c(-c3ccccc3)c12 | > 100 µM | > 100 µM | > 100 µM |
| > 50 µM | Nc1nn(COCCO)c2nnc(-c3ccccc3)c(-c3ccccc3)c12 | > 100 µM | > 100 µM | > 100 µM |
| > 50 µM | CC(=O)Nc1[nH]nc2nnc(-c3ccccc3)c(-c3ccccc3)c12 | > 100 µM | > 100 µM | > 100 µM |
| > 100 µM | CC/N=C(\S)Nc1[nH]nc2nnc(-c3ccco3)cc12 | – | – | – |
| > 50 µM | Nc1n[nH]c2nnc(-c3ccccc3)cc12 | > 100 µM | 80.8 µM | – |
| > 50 µM | Nc1nn(Cc2ccccc2)c2nnc(-c3ccccc3)c(-c3ccccc3)c12 | > 100 µM | > 100 µM | > 100 µM |
| > 50 µM | CC(=O)n1nc(N)c2c(-c3ccccc3)c(-c3ccccc3)nnc21 | > 100 µM | > 100 µM | > 100 µM |

| SMILES | IC50 [1] | IC50 (HeLa) | IC50 (HT-29) | IC50 (PC-3) |
| --- | --- | --- | --- | --- |
| Nc1[nH]nc2nnc(-c3ccco3)c(-c3ccco3)c12 | 1.5 µM | > 100 µM | > 100 µM | – |
| NNc1[nH]nc2nnc(-c3ccccc3)c(-c3ccccc3)c12 | 8.5 µM | – | – | – |
| CCNC(=O)Nc1[nH]nc2nnc(-c3ccco3)cc12 | 8.8 µM | – | – | – |
| Nc1[nH]nc2nnc(-c3ccco3)cc12 | 5.3 µM | > 100 µM | > 100 µM | > 100 µM |
| CCNC(=O)Nc1[nH]nc2nnc(-c3ccccc3)c(-c3ccccc3)c12 | 7.5 µM | 60.4 µM | > 100 µM | > 100 µM |
